Reference: ChEMBL document CHEMBL4261642, “Design, synthesis, and ex vivo evaluation of a selective inhibitor for retinaldehyde dehydrogenase enzymes” (Bioorg Med Chem, 2018)
Activity calls are given as the source filed them. The rule behind the calls is not given here.

Assays:
[1] = molecular target: T1, Retinal dehydrogenase 2 (Gallus gallus) (UniProt O93344); assay: Inhibition of RALDH2 in living intact choroid isolated from 4 day recovering chick eyes assessed as inhibition of ATRA synthesis at 0.1 uM after 24 hrs in presence of […]
T1 sequence (whole entry): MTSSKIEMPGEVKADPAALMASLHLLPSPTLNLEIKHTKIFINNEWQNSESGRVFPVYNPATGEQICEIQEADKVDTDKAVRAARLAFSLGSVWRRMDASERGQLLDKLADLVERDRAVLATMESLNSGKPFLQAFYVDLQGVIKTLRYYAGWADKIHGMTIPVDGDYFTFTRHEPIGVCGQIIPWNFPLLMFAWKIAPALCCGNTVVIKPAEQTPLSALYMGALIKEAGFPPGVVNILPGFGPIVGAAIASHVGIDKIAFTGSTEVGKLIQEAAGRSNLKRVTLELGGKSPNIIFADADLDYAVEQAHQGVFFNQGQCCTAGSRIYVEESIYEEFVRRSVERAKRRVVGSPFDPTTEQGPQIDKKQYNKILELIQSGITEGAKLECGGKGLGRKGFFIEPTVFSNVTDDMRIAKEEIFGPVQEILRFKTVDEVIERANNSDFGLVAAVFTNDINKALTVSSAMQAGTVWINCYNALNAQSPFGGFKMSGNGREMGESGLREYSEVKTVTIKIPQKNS

[2] = molecular target: T1, Retinal dehydrogenase 2 (Gallus gallus); assay: Inhibition of RALDH2 in living intact choroid isolated from 4 day recovering chick eyes assessed as inhibition of ATRA synthesis at 1 uM after 24 hrs in presence of […]
[3] = molecular target: T1, Retinal dehydrogenase 2 (Gallus gallus); assay: Inhibition of RALDH2 in living intact choroid isolated from normal chick eyes assessed as inhibition of ATRA synthesis after 24 hrs in presence of retinaldehyde and NAD+
[4] = molecular target: T1, Retinal dehydrogenase 2 (Gallus gallus); assay: Inhibition of RALDH2 in living intact choroid isolated from 4 day recovering chick eyes assessed as inhibition of ATRA synthesis at 10 uM after 24 hrs in presence of […]
Retinal dehydrogenase 2 = molecular target: T2, Retinal dehydrogenase 2 (Gallus gallus, UniProt O93344); assay: Inhibition of RALDH2 in living intact choroid isolated from 4 day recovering chick eyes assessed as inhibition of ATRA synthesis after 24 hrs in presence of […]
T2 sequence (O93344 whole entry): T1 sequence (whole entry)

[5] = molecular target: T3, Aldehyde dehydrogenase, mitochondrial (Homo sapiens, UniProt P05091); assay: Inhibition of N-terminal His6-tagged recombinant human mitochondrial ALDH2 using propionaldehyde as substrate preincubated for 20 mins to 1 hr followed by substrate addition and measured for 5 mins in presence of NADH by spectrophotometric assay; details: read-out: IC50
T3 sequence (P05091 whole entry): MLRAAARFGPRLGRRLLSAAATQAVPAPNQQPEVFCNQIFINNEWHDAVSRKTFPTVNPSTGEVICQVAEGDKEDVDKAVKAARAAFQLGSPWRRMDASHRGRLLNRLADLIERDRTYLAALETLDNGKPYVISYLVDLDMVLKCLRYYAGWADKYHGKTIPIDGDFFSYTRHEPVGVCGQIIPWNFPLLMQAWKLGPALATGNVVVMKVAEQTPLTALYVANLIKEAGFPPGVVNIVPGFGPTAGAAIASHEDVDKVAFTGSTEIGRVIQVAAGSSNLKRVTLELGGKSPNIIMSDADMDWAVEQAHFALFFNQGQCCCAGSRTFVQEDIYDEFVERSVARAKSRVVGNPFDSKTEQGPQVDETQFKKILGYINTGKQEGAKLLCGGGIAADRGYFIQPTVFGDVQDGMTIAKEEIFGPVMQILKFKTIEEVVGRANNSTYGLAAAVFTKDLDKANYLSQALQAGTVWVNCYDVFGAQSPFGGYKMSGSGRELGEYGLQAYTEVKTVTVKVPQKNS

[6] = compound: CC1=C(/C=C/C(C)=C/C=C/C(C)=C/C(=O)C(Cl)Cl)C(C)(C)CCC1; assay: Inhibition of N-terminal His6-tagged recombinant chick RALDH2 expressed in Escherichia coli BL21(DE3) cells at 150 nM using RAL as substrate assessed as Vmax preincubated for 20 mins followed by substrate addition and measured after 30 mins in presence of NADH by fluorescence assay (reference value: 1665 +/- 239.28 pmol/microM/min); details: Gallus gallus
[7] = compound: CC1=C(/C=C/C(C)=C/C=C/C(C)=C/C(=O)C(Cl)Cl)C(C)(C)CCC1; assay: Inhibition of N-terminal His6-tagged recombinant chick RALDH2 expressed in Escherichia coli BL21(DE3) cells at 250 nM using RAL as substrate assessed as Vmax preincubated for 20 mins followed by substrate addition and measured after 30 mins in presence of NADH by fluorescence assay (reference value: 1665 +/- 239.28 pmol/microM/min); details: Gallus gallus
[8] = compound: CC1=C(/C=C/C(C)=C/C=C/C(C)=C/C(=O)C(Cl)Cl)C(C)(C)CCC1; assay: Inhibition of N-terminal His6-tagged recombinant chick RALDH2 expressed in Escherichia coli BL21(DE3) cells at 250 nM using RAL as substrate assessed as Km preincubated for 20 mins followed by substrate addition and measured after 30 mins in presence of NADH by fluorescence assay (reference value: 82.12 +/- 28.41 microM); details: Gallus gallus
[9] = compound: CC1=C(/C=C/C(C)=C/C=C/C(C)=C/C(=O)C(Cl)Cl)C(C)(C)CCC1; assay: Inhibition of N-terminal His6-tagged recombinant chick RALDH2 expressed in Escherichia coli BL21(DE3) cells at 200 nM using RAL as substrate assessed as Vmax preincubated for 20 mins followed by substrate addition and measured after 30 mins in presence of NADH by fluorescence assay (reference value: 1665 +/- 239.28 pmol/microM/min); details: Gallus gallus
[10] = compound: CC1=C(/C=C/C(C)=C/C=C/C(C)=C/C(=O)C(Cl)Cl)C(C)(C)CCC1; assay: Inhibition of N-terminal His6-tagged recombinant chick RALDH2 expressed in Escherichia coli BL21(DE3) cells at 200 nM using RAL as substrate assessed as Km preincubated for 20 mins followed by substrate addition and measured after 30 mins in presence of NADH by fluorescence assay (reference value: 82.12 +/- 28.41 microM); details: Gallus gallus
[11] = compound: CC1=C(/C=C/C(C)=C/C=C/C(C)=C/C(=O)C(Cl)Cl)C(C)(C)CCC1; assay: Inhibition of N-terminal His6-tagged recombinant chick RALDH2 expressed in Escherichia coli BL21(DE3) cells at 150 nM using RAL as substrate assessed as Km preincubated for 20 mins followed by substrate addition and measured after 30 mins in presence of NADH by fluorescence assay (reference value: 82.12 +/- 28.41 microM); details: Gallus gallus
[12] = compound: CC1=C(/C=C/C(C)=C/C=C/C(C)=C/C(=O)C(Cl)Cl)C(C)(C)CCC1; assay: Inhibition of N-terminal His6-tagged recombinant chick RALDH2 expressed in Escherichia coli BL21(DE3) cells at 50 nM using RAL as substrate assessed as Vmax preincubated for 20 mins followed by substrate addition and measured after 30 mins in presence of NADH by fluorescence assay (reference value: 1665 +/- 239.28 pmol/microM/min); details: Gallus gallus
[13] = compound: CC1=C(/C=C/C(C)=C/C=C/C(C)=C/C(=O)C(Cl)Cl)C(C)(C)CCC1; assay: Inhibition of N-terminal His6-tagged recombinant chick RALDH2 expressed in Escherichia coli BL21(DE3) cells at 100 nM using RAL as substrate assessed as Km preincubated for 20 mins followed by substrate addition and measured after 30 mins in presence of NADH by fluorescence assay (reference value: 82.12 +/- 28.41 microM); details: Gallus gallus
[14] = compound: CC1=C(/C=C/C(C)=C/C=C/C(C)=C/C(=O)C(Cl)Cl)C(C)(C)CCC1; assay: Inhibition of N-terminal His6-tagged recombinant chick RALDH2 expressed in Escherichia coli BL21(DE3) cells at 150 nM using RAL as substrate assessed as Vmax at enzyme concentrations of 183 to 365 nM measured after 30 mins in presence of NADH by fluorescence assay; details: Gallus gallus
Method in brief: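 Chick RALDH2 at 46–365 nM pre-incubated 20 min with a fixed 150 nM inhibitor. NADH synthesis then started with 250 μM retinaldehyde and 4 mM NAD+, 30 min at 37°C, read fluorimetrically. Vmax plotted against enzyme concentration.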

[15] = compound: CC1=C(/C=C/C(C)=C/C=C/C(C)=C/C(=O)C(Cl)Cl)C(C)(C)CCC1; assay: Inhibition of N-terminal His6-tagged recombinant chick RALDH2 expressed in Escherichia coli BL21(DE3) cells at 50 nM using RAL as substrate assessed as Km preincubated for 20 mins followed by substrate addition and measured after 30 mins in presence of NADH by fluorescence assay (reference value: 82.12 +/- 28.41 microM); details: Gallus gallus
[16] = compound: CC1=C(/C=C/C(C)=C/C=C/C(C)=C/C(=O)C(Cl)Cl)C(C)(C)CCC1; assay: Inhibition of N-terminal His6-tagged recombinant chick RALDH2 expressed in Escherichia coli BL21(DE3) cells at 100 nM using RAL as substrate assessed as Vmax preincubated for 20 mins followed by substrate addition and measured after 30 mins in presence of NADH by fluorescence assay (reference value: 1665 +/- 239.28 pmol/microM/min); details: Gallus gallus
[17] = compound: CC1=C(/C=C/C(C)=C/C=C/C(C)=C/C(=O)C(Cl)Cl)C(C)(C)CCC1; assay: Inhibition of N-terminal His6-tagged recombinant chick RALDH1 expressed in Escherichia coli BL21(DE3) cells at 1000 nM using RAL as substrate assessed as Vmax preincubated for 20 mins followed by substrate addition and measured after 30 mins in presence of NADH by fluorescence assay (reference value: 54.77 +/- 7.58 pmol/microM/min); details: Gallus gallus
[18] = compound: CC1=C(/C=C/C(C)=C/C=C/C(C)=C/C(=O)C(Cl)Cl)C(C)(C)CCC1; assay: Inhibition of N-terminal His6-tagged recombinant chick RALDH1 expressed in Escherichia coli BL21(DE3) cells at 500 nM using RAL as substrate assessed as Vmax preincubated for 20 mins followed by substrate addition and measured after 30 mins in presence of NADH by fluorescence assay (reference value: 54.77 +/- 7.58 pmol/microM/min); details: Gallus gallus
[19] = compound: CC1=C(/C=C/C(C)=C/C=C/C(C)=C/C(=O)C(Cl)Cl)C(C)(C)CCC1; assay: Inhibition of N-terminal His6-tagged recombinant chick RALDH1 expressed in Escherichia coli BL21(DE3) cells at 100 nM using RAL as substrate assessed as Vmax preincubated for 20 mins followed by substrate addition and measured after 30 mins in presence of NADH by fluorescence assay (reference value: 54.77 +/- 7.58 pmol/microM/min); details: Gallus gallus
[20] = compound: CC1=C(/C=C/C(C)=C/C=C/C(C)=C/C(=O)C(Cl)Cl)C(C)(C)CCC1; assay: Inhibition of N-terminal His6-tagged recombinant chick RALDH1 expressed in Escherichia coli BL21(DE3) cells at 1000 nM using RAL as substrate assessed as Km preincubated for 20 mins followed by substrate addition and measured after 30 mins in presence of NADH by fluorescence assay (reference value: 67.09 +/- 25.06 microM); details: Gallus gallus
[21] = compound: CC1=C(/C=C/C(C)=C/C=C/C(C)=C/C(=O)C(Cl)Cl)C(C)(C)CCC1; assay: Inhibition of N-terminal His6-tagged recombinant chick RALDH1 expressed in Escherichia coli BL21(DE3) cells at 100 nM using RAL as substrate assessed as Km preincubated for 20 mins followed by substrate addition and measured after 30 mins in presence of NADH by fluorescence assay (reference value: 67.09 +/- 25.06 microM); details: Gallus gallus
[22] = compound: CC1=C(/C=C/C(C)=C/C=C/C(C)=C/C(=O)C(Cl)Cl)C(C)(C)CCC1; assay: Inhibition of N-terminal His6-tagged recombinant chick RALDH1 expressed in Escherichia coli BL21(DE3) cells at 500 nM using RAL as substrate assessed as Km preincubated for 20 mins followed by substrate addition and measured after 30 mins in presence of NADH by fluorescence assay (reference value: 67.09 +/- 25.06 microM); details: Gallus gallus

## O=C(NCCCCCCCCNC(=O)C(Cl)Cl)C(Cl)Cl
[1]
  inhibition: 40%
[2]
  inhibition: 51%
[3]
  inhibition: inactive
[4]
  inhibition: 76%
Retinal dehydrogenase 2
  EC50: 44.5 nM
[5]
  IC50: 229 nM

B1: Retinal dehydrogenase 2 (Gallus gallus), O93344 (protein)
chain: T1 sequence (whole entry)
[6]
  Vmax: 867 pmol/µM/min
[7]
  Vmax: 503 pmol/µM/min
[8]
  Km: 14.9 µM
[9]
  Vmax: 666 pmol/µM/min
[10]
  Km: 18.3 µM
[11]
  Km: 22.7 µM
[12]
  Vmax: 1560 pmol/µM/min
[13]
  Km: 47.2 µM
[14]
  Vmax: 0.5 to 3.01 µM/min
[15]
  Km: 80.7 µM
[16]
  Vmax: 1150 pmol/µM/min

B2: Aldehyde dehydrogenase 1A1 (Gallus gallus), P27463 (protein)
chain: MKKQGSPSNPAPVLPALPEPLKDLKIKYTKIFINNEWHDSVSGKKFEVFNPANEEKICEVAEGDKADIDKAVKAARKAFELGSPWRTMDASERGRLLNKLADLVERDRLTLATMEAIDGGKLFSTAYLMDLGACIKTIRYCAGWADKIHGRTVPMDGNFFTFTRHEPVGVCGQIIPWNFPLVMFIWKIAPALCCGNTVVVKPAEQTPLSALYMGSLIKEAGFPPGVVNIVPGFGPTAGAAISHHMDIDKVSFTGSTEVGKLIKEAAGKTNLKRVTLELGGKSPNIIFADADLDEAAEFAHIGLFYHQGQCCIAGSRIFVEEPIYDEFVRRSIERAKKYTLGDPLLPGVQQGPQIDKEQFQKILDLIESGKKEGAKLECGGGPWGNKGYFIQPTVFSNVTDDMRIAKEEIFGPVQQIMKFKTIDEVIKRANNTTYGLAAAVFTKDIDKALTFASALQAGTVWVNCYSAFSAQCPFGGFKMSGNGRELGEYGLQEYTEVKTVTIKIPQKNS
[17]
  Vmax: 25.7 pmol/µM/min
[18]
  Vmax: 33.8 pmol/µM/min
[19]
  Vmax: 50.1 pmol/µM/min
[20]
  Km: 22.8 µM
[21]
  Km: 62.2 µM
[22]
  Km: 32.9 µM
